In ChEMBL document CHEMBL3232966, “A new potential approach to block HIV-1 replication via protein-protein interaction and strand-transfer inhibition” (Bioorg Med Chem, 2014):
Activity calls are given as the source filed them. The rule behind the calls is not given here.

Assays:
[1] = Cytotoxicity against human MT4 cells assessed as cell viability by MTT assay; format: cell-based
Summary of the method: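 Uninfected MT-4 lymphocytes exposed to fivefold serial compound dilutions, run in parallel with the antiviral test. Viability read by MTT reduction to formazan by mitochondrial dehydrogenase, measured spectrophotometrically. CC50 = concentration lowering MT-4 viability by 50%.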

[2] = test system: Human immunodeficiency virus 1; assay: Antiviral activity against HIV-1 3B infected in MT4 cells assessed as inhibition of virus-induced cytopathic effect by MTT assay; format: functional, organism-based; details: Human immunodeficiency virus 1, 3B
Summary of the method: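 MT-4 lymphocytes infected with 100–300 CCID50 of HIV(IIIB) stock (CCID50 titrated on MT-4 cells), with fivefold serial compound dilutions. Protection against virus-induced cytopathic effect read by MTT reduction to formazan, measured spectrophotometrically. EC50 = concentration giving 50% protection against CPE.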

[3] = Selectivity index, ratio of CC50 for human MT4 cells to EC50 for HIV-1 3B; format: toxicity, cell-based; details: read-out: Ratio CC50/EC50
Summary of the method: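 Ratio CC50/EC50. CC50 comes from the MTT viability assay on uninfected MT-4 cells. EC50 comes from the MTT protection assay on MT-4 cells infected with HIV(IIIB).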

[4] = Inhibition of His-6-tagged HIV-1 integrase-recombinant flag-tagged LEDGF/p75 (unknown origin) interaction at 100 uM after 1hr by AlphaScreen assay
[5] = Inhibition of His-6-tagged HIV-1 integrase-recombinant flag-tagged LEDGF/p75 (unknown origin) interaction after 1hr by AlphaScreen assay
Summary of the method: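 AlphaScreen. Ni-chelate acceptor and anti-flag donor beads were added (20 µg/ml each final), then incubated 1 h at 30 °C in low light. Acceptor-bead light emission was read.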

[6] = biological target: Human immunodeficiency virus type 1 integrase (Human immunodeficiency virus 1, UniProt Q7ZJM1); assay: Inhibition of HIV-1 integrase strand transfer activity using 3'-end biotin labelled oligonucleotide/5'-end digoxigenin labelled oligonucleotide as substrate after 1 hr by ELISA
Chain of Human immunodeficiency virus type 1 integrase (Q7ZJM1 whole entry): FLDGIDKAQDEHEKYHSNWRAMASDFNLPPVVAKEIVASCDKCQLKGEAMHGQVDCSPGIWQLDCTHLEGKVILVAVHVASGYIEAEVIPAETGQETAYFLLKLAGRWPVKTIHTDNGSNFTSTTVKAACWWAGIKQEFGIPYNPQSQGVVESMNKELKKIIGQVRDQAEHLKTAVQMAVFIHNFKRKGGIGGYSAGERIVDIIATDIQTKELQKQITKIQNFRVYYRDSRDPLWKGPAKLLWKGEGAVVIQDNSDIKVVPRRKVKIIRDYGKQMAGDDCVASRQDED
Summary of the method: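 ELISA strand-transfer assay. Integrase (diluted in 750 mM NaCl, 10 mM Tris pH 7.6, 10% glycerol, 1 mM β-mercaptoethanol; 1.6 µM) was mixed with annealed oligonucleotides (7 nM): a 3'-biotin strand plus a 5'-digoxigenin strand lacking 3'-terminal GT. Buffer contained MgCl2, DTT, HEPES pH 7.5, 5% PEG and 15% DMSO. Incubation 1 h at 37 °C, NaOH denaturation, detection on avidin-coated plates.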

Row | SMILES | CC50 [1] [µM] | EC50 [2] [µM] | selectivity ratio [3] | inhibition [4] | IC50 [5] [µM] | IC50 [6] [µM]
1 | Cc1cc(C)cc(Cn2cc(C(=O)/C=C(\O)C(=O)O)c3cc(Cl)ccc32)c1 | > 125 | 56.1 | > 2 | inactive | – | –
2 | COc1ccc2c(c1)c(C(=O)/C=C(\O)C(=O)O)cn2Cc1ccc(C(F)(F)F)cc1 | – | – | – | 40% | – | –
3 | Cc1cc(C)cc(Cn2cc(C(=O)/C=C(\O)C(=O)O)c3cc(F)ccc32)c1 | – | – | – | 26% | – | –
4 | O=C(O)/C(O)=C/C(=O)c1cn(Cc2ccc(C(F)(F)F)cc2)c2ccc(Cl)cc12 | 23 | 5.09 | 5 | 80% | 32.9 | 0.26
5 | COc1ccc2c(c1)c(C(=O)C1=C(O)C(=O)OC1)cn2Cc1ccc(C(F)(F)F)cc1 | – | – | – | 65% | 52.2 | –
6 | O=C1OCC(C(=O)c2cn(Cc3ccc(C(F)(F)F)cc3)c3ccc(F)cc23)=C1O | – | – | – | 65% | 12.2 | –
7 | COc1ccc2c(c1)c(C(=O)C1=C(O)C(=O)OC1)cn2Cc1ccc(C(C)(C)C)cc1 | – | – | – | 93% | 17.1 | –
8 | COc1ccc2c(c1)c(C(=O)C1=C(O)C(=O)OC1)cn2Cc1ccc(C(F)(F)F)cc1C(F)(F)F | – | – | – | 61% | 39.5 | –
9 | COc1ccc2c(c1)c(C(=O)/C=C(\O)C(=O)O)cn2Cc1ccc(C(F)(F)F)cc1C(F)(F)F | – | – | – | 33% | – | –
10 | COc1ccc2c(c1)c(C(=O)/C=C(\O)C(=O)O)cn2Cc1c(C)cc(C)cc1C | 23.5 | 3.23 | 8 | 72% | 33.1 | 0.42
11 | CC(C)(C)c1ccc(Cn2cc(C(=O)/C=C(\O)C(=O)O)c3cc(F)ccc32)cc1 | – | – | – | 33% | – | –
12 | CC(C)(C)c1ccc(Cn2cc(C(=O)/C=C(\O)C(=O)O)c3cc(Cl)ccc32)cc1 | – | – | – | 88% | 10 | –
13 | Cc1cc(C)cc(Cn2cc(C(=O)/C=C(\O)C(=O)O)c3c(O)cccc32)c1 | 44 | 4.63 | 10 | – | 3.5 | –
14 | O=C1OCC(C(=O)c2cn(Cc3ccc(C(F)(F)F)cc3C(F)(F)F)c3ccc(Cl)cc23)=C1O | – | – | – | 86% | 21.5 | –
15 | COc1ccc2c(c1)c(C(=O)C1=C(O)C(=O)OC1)cn2Cc1c(C)cc(C)cc1C | – | – | – | 82% | 33.2 | –
16 | COc1ccc2c(c1)c(C(=O)/C=C(\O)C(=O)O)cn2Cc1ccc(-c2ccccc2)cc1 | – | – | – | 59% | > 100 | –
17 | O=C(O)/C(O)=C/C(=O)c1cn(Cc2ccc(C(F)(F)F)cc2C(F)(F)F)c2ccc(F)cc12 | – | – | – | inactive | – | –
18 | Cc1cc(C)cc(Cn2cc(C(=O)C3=C(O)C(=O)OC3)c3cc(F)ccc32)c1 | – | – | – | 73% | 20.3 | –
19 | O=C1OCC(C(=O)c2cn(Cc3ccc(-c4ccccc4)cc3)c3ccc(F)cc23)=C1O | – | – | – | 89% | 15.8 | –

Row | SMILES | CC50 [1] [µM] | EC50 [2] [µM] | selectivity ratio [3] | inhibition [4] | IC50 [5] [µM] | IC50 [6] [µM]
20 | COc1ccc2c(c1)c(C(=O)C1=C(O)C(=O)OC1)cn2Cc1cc(C)cc(C)c1 | – | – | – | 66% | – | –
21 | O=C(O)/C(O)=C/C(=O)c1cn(Cc2ccc(C(F)(F)F)cc2C(F)(F)F)c2ccc(Cl)cc12 | – | – | – | 80% | 3.8 | –
22 | O=C(O)/C(O)=C/C(=O)c1cn(Cc2ccc(-c3ccccc3)cc2)c2ccc(Cl)cc12 | – | – | – | 31% | – | –
23 | COc1ccc2c(c1)c(C(=O)/C=C(\O)C(=O)O)cn2Cc1ccc(C(C)(C)C)cc1 | – | – | – | 65% | 91.7 | –
24 | COc1ccc2c(c1)c(C(=O)/C=C(\O)C(=O)O)cn2Cc1cc(C)cc(C)c1 | 51 | 2.24 | 23 | 89% | 53.9 | 1.09
25 | Cc1cc(C)c(Cn2cc(C(=O)C3=C(O)C(=O)OC3)c3cc(F)ccc32)c(C)c1 | 107 | 49 | 2 | 81% | 5.6 | –
26 | COc1cccc2c1c(C(=O)/C=C(\O)C(=O)O)cn2Cc1ccc(F)cc1 | – | – | 70 | – | 36.2 | –
27 | COc1ccc2c(c1)c(C(=O)C1=C(O)C(=O)OC1)cn2Cc1ccc(-c2ccccc2)cc1 | – | – | – | 51% | – | –
28 | O=C(O)/C(O)=C/C(=O)c1cn(Cc2ccc(-c3ccccc3)cc2)c2ccc(F)cc12 | – | – | – | 72% | 8.1 | –
29 | Cc1cc(C)c(Cn2cc(C(=O)C3=C(O)C(=O)OC3)c3cc(Cl)ccc32)c(C)c1 | 40.5 | 19.8 | 2 | 85% | 23.6 | –
30 | CC(C)(C)c1ccc(Cn2cc(C(=O)C3=C(O)C(=O)OC3)c3cc(Cl)ccc32)cc1 | 53 | 23.4 | 2 | 83% | 52.5 | –
31 | O=C1OCC(C(=O)c2cn(Cc3ccc(C(F)(F)F)cc3)c3ccc(Cl)cc23)=C1O | – | – | – | 92% | 12.3 | –
32 | O=C1OCC(C(=O)c2cn(Cc3ccc(C(F)(F)F)cc3C(F)(F)F)c3ccc(F)cc23)=C1O | – | – | – | 37% | – | –
33 | Cc1cc(C)cc(Cn2cc(C(=O)C3=C(O)C(=O)OC3)c3cc(Cl)ccc32)c1 | 53.5 | 16.9 | 3 | 96% | 23.1 | –
34 | O=C(O)/C(O)=C/C(=O)c1cn(Cc2ccc(C(F)(F)F)cc2)c2ccc(F)cc12 | 15 | 7.83 | 2 | 77% | 17.8 | 1.55
35 | O=C1OCC(C(=O)c2cn(Cc3ccc(-c4ccccc4)cc3)c3ccc(Cl)cc23)=C1O | – | – | – | 80% | 21.8 | –
36 | Cc1cc(C)c(Cn2cc(C(=O)/C=C(\O)C(=O)O)c3cc(F)ccc32)c(C)c1 | 104 | 5.14 | 21 | 71% | 15.2 | 2.51
37 | Cc1cc(C)c(Cn2cc(C(=O)/C=C(\O)C(=O)O)c3cc(Cl)ccc32)c(C)c1 | – | – | – | 59% | > 100 | –
38 | CC(C)(C)c1ccc(Cn2cc(C(=O)C3=C(O)C(=O)OC3)c3cc(F)ccc32)cc1 | – | – | – | 96% | 36.2 | –
